Assay [1] has as its system MDA-MB-231. The experiment in a line: Induction of apoptosis in human MDA-MB-231 cells assessed as increase in nuclear chromatin condensation incubated for 48 hrs by Hoechst 33258 staining based fluorescence microscopic method. The class given is functional, cell-based. The essentials:
(§1)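 MDA-MB-231 cells were grown 24 h and treated with 8.6, 12.4 or 17.3 μM for 48 h. They were then fixed 10 min, washed three times in PBS and stained 5 min with Hoechst 33258. Nuclear condensation was imaged by fluorescence microscopy (excitation 350 nm, emission 460 nm).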

A further assay concerns RAW264.7. Nature of the assay: Antiinflammatory activity in mouse RAW264.7 cells assessed as reduction in LPS-induced TNFalpha production at 0.8 to 3.1 uM preincubated with LPS for 24 hrs followed by compound addition and measured after 24 hrs by ELISA. In kind it is functional, cell-based. The essentials: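 Murine RAW 264.7 macrophages, 1 × 10^5/well, 4 h settling, then LPS (1.0 μg/mL) for 24 h. Medium was swapped for test solutions (0.8–3.1 μM or 2.3–9.2 μM), or DXM 254.8 μM as positive control, for another 24 h. Secreted NO was measured by Griess assay; TNF-α and IL-6 by ELISA. Run in triplicate, mean ± SD.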

The test system of assay [2] is MDA-MB-231. The experiment in a line: Induction of mitochondrial membrane potential loss in human MDA-MB-231 cells assessed as cell population with intact mitochondrial membrane potential by measuring red fluorescence at 17.3 uM incubated for 48 hrs by JC1 staining based flow cytometric analysis (reference value: 92.04%). In kind it is functional. The essentials: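 MDA-MB-231 cells in DMEM/10% FBS exposed 48 h to 0, 8.6, 12.4 or 17.3 μM. Harvested cells stained with JC-1 for 15 min in the dark, then analysed by flow cytometry. Excitation 488 nm; green emission read at 525 nm, red at 590 nm. Output given as percent green-to-red fluorescence intensity ratio. Triplicate, mean ± SD.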
For orientation: In flow cytometry, cells or beads pass a laser one at a time.

For a further assay, the system named is HepG2. Nature of the assay: Antiproliferative activity against human HepG2 cells assessed as cell viability at 24.7 uM incubated for 48 hrs by methylene blue assay relative to control. In kind it is functional. To be noted: HepG2, 48 h, read-out: Activity. The gist of the method: (§2)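 MDA-MB-231, MCF-7, HepG2 and LNCaP cells were grown in DMEM; HCT-116 and LO-2 in RPMI-1640; all with 10% FBS at 37 °C, 5% CO2. Cells seeded at 1.5 × 10^5 cells/mL and incubated overnight (~12 h), then exposed to 6.2–30.9 μM or 23.1–185.0 μM (final DMSO <0.1%) for 48 h. Read by methylene blue staining; viability = Abs treated/Abs untreated × 100%, triplicate.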

The subject of assay [3] is MDA-MB-231. Nature of the assay: Induction of apoptosis in human MDA-MB-231 cells assessed as necrotic cells at 17.3 uM incubated for 48 hrs by annexin V-FITC/PI based flow cytometric analysis (Rvb= 0.74%). In kind it is functional.
Assay [4] relates to MDA-MB-231. Nature of the assay: Induction of apoptosis in human MDA-MB-231 cells assessed as necrotic cells at 12.4 uM incubated for 48 hrs by annexin V-FITC/PI based flow cytometric analysis (Rvb= 0.74%). In kind it is functional.
For assay [5], the system named is MDA-MB-231. The experiment in a line: Induction in apoptosis in human MDA-MB-231 cells assessed as apoptotic cell bodies formation at 17.3 uM incubated for 48 hrs by Hoechst 33258 staining based fluorescence microscopic method. In kind it is functional. The essentials:
as §1

The test system of assay [6] is MDA-MB-231. The experiment in a line: Induction of apoptosis in human MDA-MB-231 cells assessed as late apoptotic cells at 12.4 uM incubated for 48 hrs by annexin V-FITC/PI based flow cytometric analysis (Rvb= 2.82%). In kind it is functional.
Assay [7] relates to MDA-MB-231. The experiment in a line: Induction of cell cycle arrest in human MDA-MB-231 cells assessed as accumulation of cells at S phase at 8.6 uM incubated for 48 hrs by PI/RNase staining based flow cytometric analysis (reference value: 39.2%). In kind it is functional. The gist of the method:
(§3)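 Cell-cycle analysis: MDA-MB-231 cells were preincubated 24 h, then treated with 8.6, 12.4 or 17.3 μM for 48 h. Cells were pelleted, fixed in 75% ethanol at −20 °C overnight, and stained with PI/RNase for 15 min in the dark at ambient temperature. About 10 000 cells per well were analyzed by flow cytometry for DNA content.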

The test system of a further assay is LNCaP. The experiment in a line: Antiproliferative activity against human LNCAP cells assessed as cell viability at >30.9 uM incubated for 48 hrs by methylene blue assay relative to control. In kind it is functional. The gist of the method: as §2
The test system of assay [8] is MDA-MB-231. The experiment in a line: Induction of apoptosis in human MDA-MB-231 cells assessed as early apoptotic cells at 8.6 uM incubated for 48 hrs by annexin V-FITC/PI based flow cytometric analysis (Rvb= 0.24%). In kind it is functional.
Assay [9] deals with MDA-MB-231. Nature of the assay: Induction of apoptosis in human MDA-MB-231 cells assessed as necrotic cells at 8.6 uM incubated for 48 hrs by annexin V-FITC/PI based flow cytometric analysis (Rvb= 0.74%). The class given is functional.
In assay [10] the test system is MDA-MB-231. The experiment in a line: Induction of cell cycle arrest in human MDA-MB-231 cells assessed as accumulation of cells at G0/G1 phase at 17.3 uM incubated for 48 hrs by PI/RNase staining based flow cytometric analysis (reference value: 50.4%). In kind it is functional. The essentials: as §3
The subject of the next assay is MCF7. The experiment in a line: Antiproliferative activity against human MCF7 cells assessed as cell viability at 24.2 uM incubated for 48 hrs by methylene blue assay relative to control. In kind it is functional. To be noted: MCF7, 48 h, read-out: Activity. The essentials: as §2
The subject of assay [11] is MDA-MB-231. Nature of the assay: Induction of apoptosis in human MDA-MB-231 cells assessed as viable cells at 12.4 uM incubated for 48 hrs by annexin V-FITC/PI based flow cytometric analysis (Rvb= 96.21%). The following applies: MDA-MB-231, 48 h, read-out: Activity. In kind it is functional.
Assay [12] concerns MDA-MB-231. Nature of the assay: Induction of cell cycle arrest in human MDA-MB-231 cells assessed as increase in accumulation of cells at G0/G1 phase incubated for 48 hrs by PI/RNase staining based flow cytometric analysis. The class given is functional. The gist of the method:
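Cells grown 24 h in DMEM/10% FBS at 37 °C, 5% CO2, then exposed 48 h to 8.6, 12.4 or 17.3 μM. Pelleted, fixed in 75% ethanol at −20 °C overnight, stained with PI-containing RNase 15 min in the dark at ambient temperature. About 10 000 cells per well analysed by flow cytometry. Triplicate, mean ± SD.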

In assay [13] the test system is MDA-MB-231. The experiment in a line: Induction of cell cycle arrest in human MDA-MB-231 cells assessed as accumulation of cells at S phase at 12.4 uM incubated for 48 hrs by PI/RNase staining based flow cytometric analysis (reference value: 39.2%). In kind it is functional. The gist of the method: as §3
The subject of assay [14] is MDA-MB-231. The experiment in a line: Induction of apoptosis in human MDA-MB-231 cells assessed as late apoptotic cells at 8.6 uM incubated for 48 hrs by annexin V-FITC/PI based flow cytometric analysis (Rvb= 2.82%). The class given is functional.
The subject of assay [15] is MDA-MB-231. The experiment in a line: Induction of apoptosis in human MDA-MB-231 cells assessed as early apoptotic cells at 12.4 uM incubated for 48 hrs by annexin V-FITC/PI based flow cytometric analysis (Rvb= 0.24%). In kind it is functional.

Structures are written as SMILES. The source made the active and inactive calls. The rule behind the calls is not given here.

The text below walks through data of ChEMBL document CHEMBL4414566, “Cytotoxicity and Anti-inflammatory Properties of Apigenin-Derived Isolaxifolin” (J Nat Prod, 2019).

Take `CC(C)=CCc1c2c(c(O)c3c(=O)cc(-c4ccc(O)cc4)oc13)C=CC(C)(C)O2` [LAXIFOLIN]: the Activity entry in the assay on MDA-MB-231 [1] was “Dose-dependent effect”; with MDA-MB-231 [2] it was 73.25%; in the assay with MDA-MB-231 [3] it was 5.57%; with MDA-MB-231 [4], 1.19%; in the assay on MDA-MB-231 [6], 12.89%; in the assay on MDA-MB-231 [7], 29.5%. In addition, the Activity in the assay with LNCaP is 20%; with MDA-MB-231 [8], 0.87%; in the assay with MDA-MB-231 [9] it was 1.04%; in the assay on MDA-MB-231 [10], 63.3%; with MDA-MB-231 [12], “Dose-dependent effect”; with MDA-MB-231 [13], 28.2%. Further, the Activity in the assay with MDA-MB-231 [14] turned out to be 9.8%; in the assay with MDA-MB-231 [15], 0.58%. The outcome with RAW264.7 and in the assay on MDA-MB-231 [5] was Active. The viability at 24.7 µM with HepG2 was 20%. The viability at 24.2 µM with MCF7 is 20%. Also, the viability at 12.4 µM with MDA-MB-231 [11] worked out at 85.3%.
